Runt-SMMHC FRET – blocks binding of human RUNX1 Runt domain to CBFb-SMMHC | Q01196+Q13951 | Cerulean-Runt/Venus-CBFb-SMMHC FRET ratio 530/480, 1 h | inhibition, % at 20 µM | 220,000 tested, 0.74% active;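 active = mean inhibition across duplicate retests at 20 µM reaching about 50%, limit read from the data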;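 also: 0% = DMSO wells and 100% = wells with excess untagged CBFb-SMMHC; inhibitors lower the FRET ratio by blocking Runt binding to CBFb-SMMHC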
Hck-Nef inh – inhibitors of human Hck kinase activated by Nef; Recombinant Hck-YEEI plus Nef, Z-Lyte FRET kinase assay; inhibition, % at 20 µM; AID 463187; 220,000 tested, 0.68% active; P08631;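 active = Hck-Nef kinase inhibition above about 50%, limit read from the data; inactive = inhibition below that limit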;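 also: 0% = DMSO with Hck plus Nef and 100% = Hck alone without Nef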
Target sequence (P08631 whole entry, looked up): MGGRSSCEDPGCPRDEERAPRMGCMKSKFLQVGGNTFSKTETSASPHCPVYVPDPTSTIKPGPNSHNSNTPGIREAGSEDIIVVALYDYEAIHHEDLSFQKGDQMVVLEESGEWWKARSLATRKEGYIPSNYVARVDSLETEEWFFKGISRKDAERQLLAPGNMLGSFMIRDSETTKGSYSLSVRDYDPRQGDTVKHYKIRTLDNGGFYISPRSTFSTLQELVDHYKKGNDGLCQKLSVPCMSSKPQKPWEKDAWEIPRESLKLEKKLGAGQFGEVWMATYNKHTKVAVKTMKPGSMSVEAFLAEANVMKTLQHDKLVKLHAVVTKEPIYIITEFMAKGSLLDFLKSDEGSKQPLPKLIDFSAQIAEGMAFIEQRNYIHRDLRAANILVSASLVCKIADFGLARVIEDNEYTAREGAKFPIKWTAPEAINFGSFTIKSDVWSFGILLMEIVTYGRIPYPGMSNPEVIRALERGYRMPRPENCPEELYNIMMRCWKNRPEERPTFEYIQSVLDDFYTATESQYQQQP
RanGTP-Imp inh – inhibitors of RanGTP-importin-beta interaction, primary screen, biochemical, FRET, CFP-Ran, YFP-importin-beta, homogeneous; cell-free CFP-Ran/YFP-importin-beta FRET ratio; inhibition, % (no concentration beside the values); 300,000 tested, 1.1% active; AID 2216;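 active = more than half of the replicate wells show a fall in the fluorescence ratio signal beyond about 16%, limit read from the data, passing the limit was not always enough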;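 also: 0% = DMSO wells and 100% = Ran loaded with GDP instead of GTP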
Runt-CBFb FRET – inhibitors of human RUNX1 Runt domain binding to CBFb | inhibition, % at 20 µM | 220,000 tested, 0.46% active | Q01196+Q13951 | Cerulean-Runt/Venus-CBFb FRET ratio 530/480, 1 h;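 active = inhibition over about 50% at 20 µM in the single-dose screen, limit read from the data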;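 also: 0% = DMSO wells and 100% = excess unlabeled CBFb competitor control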
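Measured by: fluorescence energy transfer, 422 nm excitation, 530/480 nm emission; Assay system: Cerulean-Runt domain; Medium: Tris pH 7.5 buffer with BSA; Measure: loss of energy transfer signal; Controls: 5 µM unlabeled CBFb as full-inhibition high control; Incubation: protein complex preformed 1 h, compound exposure 1 h, room temperature, dark.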
CaV13 ICDI inh – Primary screen for inhibitors of IQ motif and Ca2+-dependent inactivation inhibitor domain binding in CACNA1D, Förster resonance energy transfer in living cells, …; HEK cells, CFP/YFP FRET ICDI-IQ, plate reader, 10 min; percent FRET-ratio fall versus neutral wells; inhibition, % at 12.3 µM; 340,000 tested, 0.098% active; AID 743397;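 active = mean replicate inhibition of at least 30% and at least 1% of replicates passing that level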;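 also: 0% = median of the neutral control wells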
Hck Nef conf – Hck-Nef kinase inhibition, confirmation; AID 463188; calls only at 10 µM; shares compounds with Hck-Nef inh; Recombinant Hck-YEEI:Nef, Z-Lyte FRET kinase assay; 1,300 tested, 28% active;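 active = average inhibition of at least 50%, with Z-scores no higher than 3 in both the phospho-tyrosine peptide and fluorescence counterscreens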
An asterisk follows results filed as active; i = inactive; ? = inconclusive; . = not tested or not shown; + = active, no number. In the library only some 1.5% were active in any assay of this set; here they are far more common.

SMILES	Runt-SMMHC FRET	Hck-Nef inh	RanGTP-Imp inh	Runt-CBFb FRET	CaV13 ICDI inh	Hck Nef conf
CCN(CC)c1ccc(C2C(C(=O)Nc3ccccn3)=C(C)NC3=C2C(=O)CC(C)(C)C3)cc1 (centres undefined)	34.9	0.6	1.9	4.0	-4.7	.
COc1ccc(C(=O)N=c2sc3ccccc3n2C)cc1	2.0	25.5	2.3	2.3	-7.1	.
COc1ccc(-c2cc3ccccc3oc2=O)cc1NC(=O)c1ccc(Br)o1	-117.5	76.5*	?	-6.1	.	i
COc1ccc(-c2oc3ncnc(NCCN4CCOCC4)c3c2-c2ccc(OC)cc2)cc1	-2.2	66.4*	?	-2.8	.	+
COc1cc(/C=C2\SC(=N)N(c3ccc(F)cc3)C2=O)ccc1O	-82.0	76.8*	-1.3	-35.9	-6.3	i
Cc1ccc(-c2nc(C=Nc3ccccc3)c(O)o2)cc1	7.8	-5.0	-2.3	3.4	-37.4	.
CCCn1nc(NC(=O)c2ccncc2)c2cc3ccccc3nc21	13.9	6.1	6.1	3.0	-5.1	.
Cc1ccc(Oc2ccc(C(F)(F)F)cc2[N+](=O)[O-])c([N+](=O)[O-])n1	-0.4	51.8*	-2.1	0.9	-5.3	i
O=C1N=C(N2CCN(c3ccccc3)CC2)S/C1=C/c1ccco1	2.4	52.2*	-1.0	-1.1	-19.9	i
CC(=O)/C(=C(/O)c1ccccc1)c1nc2ccccc2[nH]1	2.8	124.4*	5.1	-1.5	2.0	+
COc1cc(Nc2ncnc(N)n2)cc(OC)c1	1.5	61.9*	0.7	0.4	-14.7	+
COc1cc(/C=C/C(=O)OCC(=O)Nc2sc3c(c2C#N)CCC(C)C3)ccc1OCC#N (centres undefined)	-4.9	50.9*	-1.8	2.4	-2.6	i
CC1=NNC(=O)/C1=C\c1cn(-c2ccccc2)nc1-c1ccc(F)cc1	-17.7	85.7*	-3.2	-5.1	.	+
COc1cc(/C=C/c2sc3ccccc3[n+]2CCCS(=O)(=O)[O-])ccc1O	-232.6	65.3*	-120.1	-94.8	-17.8	i
COc1ccccc1CNC(=O)COC(=O)Cc1ccc(F)cc1	.	.	-0.1	.	-3.3	.
Cc1ccc(C)c(NC(=S)NCCCN2CCOCC2)c1	-5.5	0.8	-2.1	0.4	-6.0	.
CCCC(=O)Nc1c2c(nc3ccccc13)N(c1ccccc1)CC2	6.4	28.8	1.5	3.1	.	.
CCNC(=O)/C(C#N)=C/c1c(N2CCN(Cc3ccc4c(c3)OCO4)CC2)nc2c(C)cccn2c1=O	63.2*	4.4	9.3	50.3*	-1.3	.
